# Bioassay records (PubChem BioAssay)
# TRPC6 inhibitor: mouse TRPC6 channel inhibition. HEK293-TRPC6, membrane potential dye, ACh-evoked depolarization; hits give low values. B-score at 10 µM. hit rate 1.1% among 310,000;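 active means B-score under library mean minus 3 SD, initial fluorescence not abnormally high, positive integrated signal ratio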;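 further: B-score derived from integrated fluorescence ratio over the kinetic read; more negative B-score means stronger inhibition of depolarization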
# Target sequence (Q61143 whole entry, looked up): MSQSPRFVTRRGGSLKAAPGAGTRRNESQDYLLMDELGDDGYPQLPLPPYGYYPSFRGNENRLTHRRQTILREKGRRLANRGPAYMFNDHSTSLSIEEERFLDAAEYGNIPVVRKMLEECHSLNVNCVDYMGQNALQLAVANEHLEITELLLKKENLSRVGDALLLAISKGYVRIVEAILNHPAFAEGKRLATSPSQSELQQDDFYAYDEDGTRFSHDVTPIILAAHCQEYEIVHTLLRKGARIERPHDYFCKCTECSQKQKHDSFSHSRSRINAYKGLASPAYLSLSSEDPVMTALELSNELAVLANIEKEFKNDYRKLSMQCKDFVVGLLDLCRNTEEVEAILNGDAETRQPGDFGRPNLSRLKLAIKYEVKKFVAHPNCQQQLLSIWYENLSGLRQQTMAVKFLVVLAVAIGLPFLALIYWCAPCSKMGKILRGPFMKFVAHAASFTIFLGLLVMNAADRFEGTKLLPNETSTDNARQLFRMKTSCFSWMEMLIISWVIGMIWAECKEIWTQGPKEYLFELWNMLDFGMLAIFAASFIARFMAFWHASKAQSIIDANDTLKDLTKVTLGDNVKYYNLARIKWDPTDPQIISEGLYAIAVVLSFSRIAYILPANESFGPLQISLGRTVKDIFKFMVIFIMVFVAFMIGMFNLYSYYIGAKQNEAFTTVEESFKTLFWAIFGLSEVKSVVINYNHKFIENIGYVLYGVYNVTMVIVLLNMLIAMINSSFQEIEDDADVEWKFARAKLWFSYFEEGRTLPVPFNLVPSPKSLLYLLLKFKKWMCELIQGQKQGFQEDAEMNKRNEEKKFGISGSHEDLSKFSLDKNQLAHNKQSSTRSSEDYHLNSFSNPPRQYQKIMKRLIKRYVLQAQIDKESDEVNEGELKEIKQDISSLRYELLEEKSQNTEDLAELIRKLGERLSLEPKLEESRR
# TRPC4 agonist: activators of mouse TRPC4 channel | hit rate 0.49% among 310,000 | Q9QUQ5 | HEK293 TRPC4beta/mu-opioid, Fluo4 calcium fluorescence; hits give high values | B-score at 10 µM;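 active means B-score above 5 SD of library B-scores, and initial fluorescence ratio not above library mean plus 5 SD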;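 further: positive B-score marks a calcium rise read as TRPC4 activation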
#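 Material: HEK293 stable line with TRPC4beta plus mu-opioid receptor; technique: Fluo4 calcium-sensitive dye fluorescence, kinetic, 1 Hz baseline; timing: Fluo4 dye loading 45 min at room temperature, 110 s recording; controls: assay buffer as low control, maximal DAMGO as high control; read-out: integrated baseline-normalised fluorescence ratio, converted to per-well B score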
# TRPC4 PAM: TRPC4 (mouse) allosteric potentiation. Q9QUQ5. hit rate 0.42% among 310,000. HEK293 TRPC4beta/mu-opioid, DAMGO EC20, Fluo-4 Ca2+ flux; hits give high values. B-score at 10 µM;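 active means B-score of calcium response area above 5 SD of library B-scores, with initial fluorescence ratio within 5 SD of library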;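 further: B-score of integrated fluorescence ratio over time as area under calcium response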
# Platelet DG rel: platelet dense granule release activity | human platelet-rich plasma, SFLLRN dense granule ATP release, luminescence | inhibition, %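 (compounds screened at 7.5 µM in platelet-rich plasma)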 | hit rate 0.22% among 300,000;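 active means mean replicate score, as percent of positive control, at or above 50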
# TRPC6 activator: activates the mouse TRPC6 cation channel; hit rate 0.13% among 310,000; AID 2550; B-score at 10 µM; HEK293-TRPC6 membrane potential dye fluorescence; hits give high values; Q61143;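 active means B-score of the integrated fluorescence ratio above library mean plus 3 SD, and starting fluorescence ratio within library mean plus 5 SD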;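 further: higher score means more depolarization so channel activation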
# TRPC4 block: blocks the mouse TRPC4 cation channel | HEK293 TRPC4beta/mu-opioid, DAMGO-evoked Fluo4 calcium flux; hits give low values | hit rate 0.39% among 300,000 | B-score at 10 µM | AID 2247;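 active means B-score over 3 SD under the library average, no early fluorescence shift, positive overall ratio signal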
#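 Material: HEK293 cells with stable TRPC4beta plus mu-opioid receptor expression / Probe or stimulus: DAMGO in two steps, submaximal then maximal / Compound: single concentration per test compound / Technique: kinetic Fluo4 fluorescence imaging of calcium influx / Read-out: per-well B score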
# TRPC4 spec 2: mouse TRPC4 off-target activity of TRPC6 inhibitors, second screen. shares compounds with TRPC6 inhibitor. HEK293 TRPC4/MOR, membrane potential dye fluorescence; channel activated by saturating DAMGO dose. AID 2776. hit rate 42% among 920. inhibition, % at 10 µM;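 active means compounds whose fluorescence signal differed from control wells by over 3 SD, either direction, in both duplicate plates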
# TRPC4 spec: selectivity of TRPC6 inhibitors: effect on mouse TRPC4; shares compounds with TRPC6 inhibitor; HEK293 TRPC4/mu-opioid, membrane potential fluorescence; activity change, negative = inhibition, % at 10 µM; hit rate 61% among 920; AID 2777;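 active means rise or fall in signal beyond 3 SD of buffer-only wells in both replicate plates, either sign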;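 further: integrated kinetic ratio of fluorescence range over baseline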
# HEK293 MPD ctr 2-1: second check of TRPC6 inhibitor effects in parental HEK293 cells; shares compounds with TRPC6 inhibitor; parental HEK293 membrane potential dye fluorescence; maximal acetylcholine challenge after compound addition; signal change vs control, % at 10 µM; hit rate 31% among 920;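 active means membrane potential signal moving either way by over 3 SD of the maximum-effect control, in both duplicate plates, meaning non-specific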
# HEK293 MPD ctr-1: checks TRPC6 inhibitor effects in parental HEK293 cells; shares compounds with TRPC6 inhibitor; parental HEK293 membrane potential dye fluorescence; membrane potential signal change, % at 10 µM; hit rate 60% among 920;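 active means membrane potential signal shifting up or down by more than 3 SD of buffer-only wells, on both duplicate plates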
# HEK293 MPD ctr-2: counter-screen for TRPC6 modulators: effect in parental HEK293 cells. membrane potential signal change, % at 10 µM. hit rate 51% among 2,400. AID 488924. membrane potential dye fluorescence. shares compounds with TRPC6 inhibitor;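 active means membrane potential signal moves up or down beyond 5 SD from buffer-only wells, on both duplicate plates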
# HEK293 MPD ctr 2-2: second counter-screen for TRPC6 modulators: effect in parental HEK293 cells; membrane potential dye fluorescence; after compound, maximal acetylcholine stimulation; hit rate 14% among 2,400; AID 488926; shares compounds with TRPC6 inhibitor; inhibition, % at 10 µM;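 active means membrane potential signal drops by more than 5 SD from the mean control signal, in both duplicate plates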;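 further: plate controls were acetylcholine ECmax control wells for no effect and buffer only wells for full effect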
# TRPC4/MOR mod: mouse TRPC4 off-target activity of TRPC6 modulators; shares compounds with TRPC6 inhibitor; HEK293 TRPC4/mu-opioid, membrane potential fluorescence; percent change from control (negative = decrease, positive = increase), % at 10 µM; hit rate 69% among 2,400; AID 488927;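 active means membrane potential signal moved up or down beyond 5 SD of buffer control wells, in both duplicate plates, actives on both sides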;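 further: plate controls were assay buffer wells for no effect and DAMGO maximal-effect wells for full effect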
# TRPC4/MOR inh 2: second selectivity test of TRPC6 modulators against mouse TRPC4 | shares compounds with TRPC6 inhibitor | HEK293 TRPC4/mu-opioid, membrane potential dye fluorescence; stimulated with maximal-effect DAMGO | inhibition, % at 10 µM | hit rate 55% among 2,400;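 active means drop in membrane potential signal beyond 5 SD of the control wells in both duplicate plates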;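 further: TRPC4 counter screen for TRPC6 hits run under conditions tuned for TRPC6 not TRPC4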
# TRPC6 inh conf: mouse TRPC6 inhibitor confirmation; shares compounds with TRPC6 inhibitor; HEK293-TRPC6, membrane potential dye, ACh-evoked depolarization; inhibition, % at 10 µM; hit rate 43% among 3,300; AID 488960;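 active means fluorescence ratio falls more than 5 SD below the full-stimulation control mean, in both duplicate runs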;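 further: integrated fluorescence ratio of peak minus minimum over baseline after agonist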
# TRPC6 act conf: mouse TRPC6 activator confirmation. shares compounds with TRPC6 inhibitor. HEK293-TRPC6 membrane potential dye fluorescence, FDSS. activation, % at 10 µM. hit rate 11% among 2,800. AID 488961;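 active means ratio signal rise beyond 5 SD above unstimulated control wells' mean, seen in both duplicate runs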;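 further: plate controls were buffer EC0 wells for no effect and acetylcholine ECmax response for full effect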
# Numbers without * were called inactive; i = inactive; ? = inconclusive; nt = no result shown; + = active, no number. Rows were chosen to be rich in hits. Some 2.5% of all compounds tested hit in one or more screens of this group.
SMILES,TRPC6 inhibitor,TRPC4 agonist,TRPC4 PAM,Platelet DG rel,TRPC6 activator,TRPC4 block,HEK293 MPD ctr-2,HEK293 MPD ctr 2-2,TRPC4/MOR mod,TRPC4/MOR inh 2,TRPC6 inh conf,TRPC6 act conf,others
CCN(CC)CCCN(C(=O)c1ccccc1F)c1nc(-c2ccc(OC)cc2)cs1,-7.12*,i,i,15.2,i,i,nt,nt,nt,nt,51.2%*,i,TRPC4 spec 2=47.0%*;TRPC4 spec=i;HEK293 MPD ctr 2-1=i;HEK293 MPD ctr-1=-0.1%*
COc1cc(C2C(C#N)=C(N)Oc3cc(N(C)C)ccc32)cc2c1OCO2 (stereo unspecified),i,64*,i,-8.0,11.6*,i,256.0%*,i,53.0%*,i,i,62.0%*,
NNC(=O)CNC(=O)c1cccc(Br)c1,i,i,i,0.9,i,i,nt,nt,nt,nt,nt,nt,
O=C(Nc1ccc(S(=O)(=O)N2CCCCC2c2cccnc2)cc1)c1c(F)cccc1F (stereo unspecified),-5.06*,i,i,-12.4,i,i,i,i,i,i,i,i,
COc1cccc(/C=N/Nc2ccnc(=O)[nH]2)c1O,i,i,i,?,i,i,nt,nt,nt,nt,nt,nt,
Cc1cc(N2C(=O)NC(=O)CC2C)c(C)cc1C(C)C (stereo unspecified),-5.07*,i,i,-3.6,i,i,i,i,i,i,i,i,
Cc1oc(-c2cc(F)ccc2F)nc1CN1CCCN(C(=O)c2ccco2)CC1,i,i,i,-0.5,i,i,nt,nt,nt,nt,nt,nt,
COCCn1c(=N)c(C(=O)NCCc2ccc(OC)cc2)cc2c(=O)n3cccc(C)c3nc21,i,i,i,14.5,i,i,nt,nt,nt,nt,nt,nt,
COc1ccc(S(=O)(=O)N2CCN(c3ccc4nnc(-c5ccc(F)cc5)n4n3)CC2)cc1,-6.78*,i,i,-16.8,i,i,nt,nt,nt,nt,i,i,TRPC4 spec 2=i;TRPC4 spec=i;HEK293 MPD ctr 2-1=i;HEK293 MPD ctr-1=i
Cc1ccc(C2c3[nH]c4ccccc4c3C[C@H]3C(=O)N(c4ccccc4C(=O)N4CCC[C@H]4C(=O)O)C(=O)N23)cc1 (stereo partly specified),i,i,i,1.3,i,i,nt,nt,nt,nt,nt,nt,
CCOC(=O)N1CCN(C(=O)c2ccc3nc(N4CCC(C)CC4)sc3c2)CC1,-11.6*,i,i,0.1,13.4*,i,114.0%*,i,21.0%*,i,113.0%*,160.5%*,
CCN(CC(=O)Nc1ccc(Br)cc1)C(=O)Cc1cccc(F)c1,i,i,i,-4.2,i,i,nt,nt,nt,nt,nt,nt,
CC[n+]1c(/C=C/Nc2ccccc2)oc2ccccc21,-7.33*,i,i,-0.5,i,i,-169.0%*,76.0%*,-44.0%*,81.5%*,69.0%*,i,
Cc1ccccc1Cn1c(=O)n(C)c(=O)c2sccc21,i,i,i,-3.7,i,i,nt,nt,nt,nt,nt,nt,
CC(Nc1nc(-c2ccccc2O)nc2ccccc12)c1ccccc1 (stereo unspecified),i,i,i,0.0,i,i,nt,nt,nt,nt,nt,nt,
COc1ccc(-c2nc(NCCCN(C)C)c3ccccc3n2)cc1,-6.72*,i,i,-1.4,i,i,nt,nt,nt,nt,84.9%*,i,TRPC4 spec 2=55.0%*;TRPC4 spec=-31.8%*;HEK293 MPD ctr 2-1=i;HEK293 MPD ctr-1=-387.0%*
Oc1ccc(-c2[nH]ncc2-c2ccc(Cl)cc2)c(O)c1,-7.4*,i,i,1.1,i,i,-73.5%*,i,-22.0%*,79.0%*,46.0%*,i,
COc1nc(-c2cccc([N+](=O)[O-])c2)nc2ccccc12,i,i,i,-25.9,i,i,nt,nt,nt,nt,nt,nt,
CCOC(=O)C1=C(c2ccccc2)N(C)C(=O)NC1c1ccc(O)c(OC)c1 (stereo unspecified),-9.18*,i,i,1.3,i,i,nt,nt,nt,nt,i,i,TRPC4 spec 2=i;TRPC4 spec=0.0%*;HEK293 MPD ctr 2-1=i;HEK293 MPD ctr-1=0.0%*
CCOCCCNC(=O)c1ccc2c(c1)N=C(CC)c1cc(Br)ccc1S2,i,i,i,2.3,i,i,nt,nt,nt,nt,nt,nt,
O=C(OCc1csc(-c2ccccc2)n1)c1ccc(O)cc1,-10.2*,i,i,-6.0,i,i,nt,nt,nt,nt,72.5%*,nt,TRPC4 spec 2=i;TRPC4 spec=-9.2%*;HEK293 MPD ctr 2-1=i;HEK293 MPD ctr-1=i
O=C1Nc2ccccc2/C1=N\N=C\C1=C(N2CCOCC2)C(=C\c2ccccc2)/CC1,-9.49*,i,i,7.4,i,i,nt,nt,nt,nt,90.1%*,i,TRPC4 spec 2=33.0%*;TRPC4 spec=-29.1%*;HEK293 MPD ctr 2-1=-22.0%*;HEK293 MPD ctr-1=-325.5%*
CSc1cccc(NC(=S)N(CCCN2CCCC(C)C2)Cc2cccs2)c1 (stereo unspecified),-8.05*,i,i,13.8,i,i,nt,nt,nt,nt,56.0%*,i,TRPC4 spec 2=48.5%*;TRPC4 spec=2.2%*;HEK293 MPD ctr 2-1=i;HEK293 MPD ctr-1=3.1%*
Cc1onc(-c2ccccc2)c1C(=O)Nc1ccc(S(=O)(=O)N2CCOCC2)cc1,i,i,i,-11.6,i,i,nt,nt,nt,nt,nt,nt,
Cc1ccc(NC(=O)CCNC(=O)c2ccco2)cc1F,i,i,i,0.1,i,i,nt,nt,nt,nt,nt,nt,
CN(C)CCCN(C(=O)/C=C/c1cccs1)c1nc2c(F)cccc2s1,-7.06*,i,i,3.1,i,i,nt,nt,nt,nt,i,i,TRPC4 spec 2=i;TRPC4 spec=i;HEK293 MPD ctr 2-1=i;HEK293 MPD ctr-1=i
